Converted amounts (≈) assume the structure as drawn.

Here are results for 54 compounds from ChEMBL document CHEMBL1139315, “Search for new pharmacophores for antimalarial activity. Part II: synthesis and antimalarial activity of new 6-ureido-4-anilinoquinazolines” (Bioorg Med Chem, 2009).

Assay [1] relates to Plasmodium falciparum. As to the kind of experiment: Antimalarial activity as schizonticidal activity after 48 hrs against chloroquine-sensitive Plasmodium falciparum 3D7. It is filed as functional. To be noted: 3D7, 48 h. An outline of the steps:
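3D7 ring stages synchronized with 5% sorbitol; 3% cell suspension at 1% parasitaemia added to duplicate wells of diluted compound (DMSO stock 5 mg/mL, diluted in RPMI). Incubated at 37 °C under CO2 for more than 40 h. Giemsa-stained thin smears counted by light microscopy; MIC = lowest concentration giving 100% inhibition of schizont maturation against untreated control.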

Assay [2] is described as follows: Selectivity index, ratio of CC50 for african green monkey (Cercopithecus aethiops) Vero C1008 cells to IC50 for chloroquine-sensitive Plasmodium falciparum 3D7. It is filed as functional. An outline of the steps: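 Vero C1008 cells exposed to serially diluted compound, highest 100 µg/mL, for 72 h; MTT read-out; CC50 = concentration killing 50% of cells. SI = CC50/IC50, with IC50 from the SYBR Green I assay on 3D7.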

Assay [3] deals with Plasmodium yoelii nigeriensis. Put plainly: Antimalarial activity as reduced parasitaemia against Plasmodium yoelii nigeriensis MDR infected Swiss mice (Mus musculus) at 100 mg/kg peroral dose for 4 days. It is filed as functional. Details: scale not given: the % may be the effect or the level left. To be noted: route oral. An outline of the steps: (§1)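 Swiss mice (25 g, either sex), five per group, infected with 1 × 10^6 parasitized cells on day 0. Aqueous suspension given orally from day 0 to day 4; vehicle-only group as control. Parasitaemia read from tail-vein thin blood smears, reported as mean % parasitaemia on day 4 and day 7.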

Assay [4] deals with Plasmodium yoelii nigeriensis. As to the kind of experiment: Antimalarial activity as reduced parasitaemia against Plasmodium yoelii nigeriensis MDR infected Swiss mice (Mus musculus) at 100 mg/kg peroral dose […]. The arrangement: scale not given: the % may be the effect or the level left. It is filed as functional. To be noted: route oral. An outline of the steps: as §1

For assay [5], the system named is Plasmodium falciparum. Put plainly: Antimalarial activity after 72 hrs against chloroquine-sensitive Plasmodium falciparum 3D7 infected erythrocytes by MSF assay. It is filed as functional, organism-based. To be noted: 3D7, 72 h. The essentials: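 P. falciparum 3D7 kept in RPMI with gentamicin 40 µg/mL, Fungizone 0.25 µg/mL and 10% FBS (pH 7.2) at 37 °C under CO2. Twofold serial dilutions over seven concentrations, top 10–500 ng/mL, duplicate wells; 2.5% haematocrit, 0.5% parasitaemia; 72 h. SYBR Green I in lysis buffer (Tris pH 7.5, EDTA, saponin, Triton X-100), 1 h at room temperature, fluorescence read; IC50 by logit regression.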

As a reminder, the MIC is the lowest concentration found to suppress growth. Regarding `COc1ccc(Nc2ncnc3ccc(NC(=O)Nc4cccc(C(C)=O)c4)cc23)cc1OC`, in assay [1], the minimum inhibitory concentration (MIC) was found to be 10 µg/mL (≈ 21.9 µM).
The same measure, in the same setting: with `COc1cccc(Nc2ncnc3ccc(NC(=O)Nc4cccc(C(C)=O)c4)cc23)c1` the figure was 10 µg/mL (≈ 23.4 µM); with `O=C(Nc1ccc(Br)cc1)Nc1ccc2ncnc(Nc3ccc(F)cc3)c2c1`, 10 µg/mL (≈ 22.1 µM).
Still for that read-out and setting: with `O=C(Nc1cc(Cl)cc(Cl)c1)Nc1ccc2ncnc(Nc3cccc(C(F)(F)F)c3)c2c1` the figure was 10 µg/mL (≈ 20.3 µM).
As a reminder, the IC50 is the concentration that gives 50% inhibition. `O=C(Nc1ccc(Cl)c(C(F)(F)F)c1)Nc1ccc2ncnc(Nc3cccc(C(F)(F)F)c3)c2c1`: the “Ratio CC50/IC50” value in assay [2] was 1194. Further, the Activity in assay [3] came to 10%; in assay [4], 30.5%. The same compound gave a concentration for half-maximal inhibition (IC50) in assay [5] of 0.0023 µg/mL (≈ 0.00437 µM). The compound further yielded an MIC in assay [1] of 0.25 µg/mL (≈ 0.475 µM).
The compound `COc1cccc(Nc2ncnc3ccc(NC(=O)Nc4cccc(C#N)c4)cc23)c1` had an MIC in assay [1] of 10 µg/mL (≈ 24.4 µM).
The same measure, in the same setting: under `COc1cccc(Nc2ncnc3ccc(NC(=O)Nc4ccc(C)c(Cl)c4)cc23)c1` stands 0.5 µg/mL (≈ 1.15 µM); under `Cc1ccc(NC(=O)Nc2ccc3ncnc(Nc4cccc(C(F)(F)F)c4)c3c2)cc1Cl`, 10 µg/mL (≈ 21.2 µM).
In the case of `O=C(Nc1ccc(Cl)c(Cl)c1)Nc1ccc2ncnc(Nc3cccc(C(F)(F)F)c3)c2c1`, the “Ratio CC50/IC50” value in assay [2] worked out at 69. The IC50 in assay [5] was determined as 0.013 µg/mL (≈ 0.0264 µM). In assay [1], the MIC was 0.25 µg/mL (≈ 0.508 µM).
Compound `Cc1ccc(Nc2ncnc3ccc(NC(=O)Nc4ccc(Br)cc4)cc23)cc1` registered an MIC in assay [1] of 1 µg/mL (≈ 2.23 µM).
`N#Cc1cccc(NC(=O)Nc2ccc3ncnc(Nc4cccc(C(F)(F)F)c4)c3c2)c1` gave an MIC in assay [1] of 1 µg/mL (≈ 2.23 µM).
Turning to `O=C(Nc1ccc(Cl)cc1)Nc1ccc2ncnc(Nc3cccc(C(F)(F)F)c3)c2c1`, the “Ratio CC50/IC50” value in assay [2] turned out to be 35.9. Also, the IC50 in assay [5] is 0.0674 µg/mL (≈ 0.147 µM). Moreover, the minimum inhibitory concentration (MIC) in assay [1] came to 0.25 µg/mL (≈ 0.546 µM).
In assay [1], `O=C(Nc1ccc(Cl)c(Cl)c1)Nc1ccc2ncnc(Nc3ccc(Cl)cc3)c2c1` registered an MIC of 0.5 µg/mL (≈ 1.09 µM).
For the compound `O=C(Nc1ccc(Cl)c(Cl)c1)Nc1ccc2ncnc(Nc3cccc(F)c3)c2c1`, the “Ratio CC50/IC50” value in assay [2] was 221.5. Also, the IC50 in assay [5] amounted to 0.0245 µg/mL (≈ 0.0554 µM). The MIC in assay [1] came to 0.25 µg/mL (≈ 0.565 µM).
In the case of `O=C(Nc1ccc(Cl)c(C(F)(F)F)c1)Nc1ccc2ncnc(Nc3cccc(F)c3)c2c1`, the values for the Activity in assay [3] and in assay [4] were 22% and 14.5%, respectively. The compound further had an MIC in assay [1] of 0.5 µg/mL (≈ 1.05 µM).
`CC(=O)c1cccc(NC(=O)Nc2ccc3ncnc(Nc4ccc(C)cc4)c3c2)c1` gave an MIC in assay [1] of 2 µg/mL (≈ 4.86 µM).
For `COc1ccc(Nc2ncnc3ccc(NC(=O)Nc4ccc(Br)cc4)cc23)cc1OC`, the Activity in assay [3] stood at 26.3%; in assay [4] it was 26.5%. The compound also showed an MIC in assay [1] of 0.5 µg/mL (≈ 1.01 µM).
For `COc1ccc(Nc2ncnc3ccc(NC(=O)Nc4ccc(C)c(Cl)c4)cc23)cc1OC`, the “Ratio CC50/IC50” value in assay [2] was 449. The same compound gave a half-inhibitory concentration (IC50) in assay [5] of 0.0223 µg/mL (≈ 0.0481 µM). This compound gave an MIC in assay [1] of 0.25 µg/mL (≈ 0.539 µM).
In assay [1], `COc1ccc(Nc2ncnc3ccc(NC(=O)Nc4ccc(Cl)cc4)cc23)cc1OC` returned an MIC of 0.5 µg/mL (≈ 1.11 µM).
As to `COc1ccc(Nc2ncnc3ccc(NC(=O)Nc4ccc(Cl)c(Cl)c4)cc23)cc1`, the MIC in assay [1] was 2 µg/mL (≈ 4.4 µM).
`COc1ccc(Nc2ncnc3ccc(NC(=O)Nc4ccc(C(C)=O)cc4)cc23)cc1` yielded an MIC in assay [1] of 2 µg/mL (≈ 4.68 µM).
Turning to `N#Cc1cccc(NC(=O)Nc2ccc3ncnc(Nc4cccc(Cl)c4)c3c2)c1`, it took 0.5 µg/mL (≈ 1.21 µM) to inhibit growth in assay [1] (MIC).
Still for that read-out and setting: with `O=C(Nc1ccc(Cl)c(Cl)c1)Nc1ccc2ncnc(Nc3cccc(Cl)c3)c2c1` the figure was 0.5 µg/mL (≈ 1.09 µM).
For the compound `O=C(Nc1ccc(Br)cc1)Nc1ccc2ncnc(Nc3ccccc3)c2c1`, the “Ratio CC50/IC50” value in assay [2] is on record as 132.5. The compound further showed an IC50 in assay [5] of 0.173 µg/mL (≈ 0.399 µM). In assay [1], the lowest concentration to inhibit growth (MIC) was 0.25 µg/mL (≈ 0.576 µM).
In turn, `O=C(Nc1ccc(Cl)cc1)Nc1ccc2ncnc(Nc3ccccc3)c2c1` gave an MIC in assay [1] of 1 µg/mL (≈ 2.57 µM).
On the same count and under the same terms, with `COc1ccc(Nc2ncnc3ccc(NC(=O)Nc4cccc(C#N)c4)cc23)cc1` the figure was 2 µg/mL (≈ 4.87 µM); with `Cc1ccc(Nc2ncnc3ccc(NC(=O)Nc4cccc(C#N)c4)cc23)cc1`, 10 µg/mL (≈ 25.4 µM); with `Cc1ccc(Nc2ncnc3ccc(NC(=O)Nc4ccc(Cl)c(Cl)c4)cc23)cc1`, 1 µg/mL (≈ 2.28 µM).
The same measure, in the same setting: under `O=C(Nc1ccc(Cl)c(Cl)c1)Nc1ccc2ncnc(Nc3ccccc3)c2c1` stands 10 µg/mL (≈ 23.6 µM); under `O=C(Nc1ccc(Cl)cc1)Nc1ccc2ncnc(Nc3cccc(Cl)c3)c2c1`, over 10 µg/mL; under `COc1ccc(Nc2ncnc3ccc(NC(=O)Nc4ccc(Br)cc4)cc23)cc1`, 1 µg/mL (≈ 2.15 µM).
`Cc1ccc(NC(=O)Nc2ccc3ncnc(Nc4ccccc4)c3c2)cc1Cl`: in assay [1], the MIC was 1 µg/mL (≈ 2.48 µM).
With `Cc1ccc(NC(=O)Nc2ccc3ncnc(Nc4cccc(F)c4)c3c2)cc1Cl`, the “Ratio CC50/IC50” value in assay [2] was 76.6. This compound also came in with an IC50 in assay [5] of 0.147 µg/mL (≈ 0.348 µM). The same compound displayed an MIC in assay [1] of 0.25 µg/mL (≈ 0.593 µM).
For `O=C(Nc1ccc(Br)cc1)Nc1ccc2ncnc(Nc3ccc(Cl)cc3)c2c1`, inhibition of growth in assay [1] (MIC) required 1 µg/mL (≈ 2.13 µM).
As to `COc1ccc(Nc2ncnc3ccc(NC(=O)Nc4cccc(C#N)c4)cc23)cc1OC`, the Activity in assay [3] worked out at 13.9%; in assay [4], 23.2%. The same compound yielded an MIC in assay [1] of 0.5 µg/mL (≈ 1.14 µM).
Turning to `O=C(Nc1ccc(Br)cc1)Nc1ccc2ncnc(Nc3cccc(F)c3)c2c1`, it took 0.5 µg/mL (≈ 1.11 µM) to inhibit growth in assay [1] (MIC).
On the same count and under the same terms, under `O=C(Nc1ccc(Cl)cc1)Nc1ccc2ncnc(Nc3ccc(Cl)cc3)c2c1` stands 0.5 µg/mL (≈ 1.18 µM).
With `COc1ccc(Nc2ncnc3ccc(NC(=O)Nc4ccc(C)c(Cl)c4)cc23)cc1`, the “Ratio CC50/IC50” value in assay [2] was determined as 114.9. In assay [5], this compound came in with an IC50 of 0.05 µg/mL (≈ 0.115 µM). Further, in assay [1], the MIC turned out to be 0.25 µg/mL (≈ 0.576 µM).
In assay [1], `O=C(Nc1ccc(Br)cc1)Nc1ccc2ncnc(Nc3cccc(Cl)c3)c2c1` registered an MIC of 1 µg/mL (≈ 2.13 µM).
As to `Cc1ccc(NC(=O)Nc2ccc3ncnc(Nc4ccc(Cl)cc4)c3c2)cc1Cl`, the MIC in assay [1] turned out to be 1 µg/mL (≈ 2.28 µM).
Consider `COc1ccc(Nc2ncnc3ccc(NC(=O)Nc4cccc(C(C)=O)c4)cc23)cc1`, for which the minimum inhibitory concentration (MIC) in assay [1] was 10 µg/mL (≈ 23.4 µM).
As to `Cc1ccc(Nc2ncnc3ccc(NC(=O)Nc4ccc(Cl)cc4)cc23)cc1`, the “Ratio CC50/IC50” value in assay [2] came to 126.3. In assay [5], this compound gave an IC50 of 0.0771 µg/mL (≈ 0.191 µM). In assay [1], this compound came in with an MIC of 1 µg/mL (≈ 2.48 µM).
In turn, `O=C(Nc1ccc(Cl)c(Cl)c1)Nc1ccc2ncnc(Nc3ccc(F)cc3)c2c1` returned an MIC in assay [1] of 10 µg/mL (≈ 22.6 µM).
On to `COc1ccc(Nc2ncnc3ccc(NC(=O)Nc4ccc(Cl)cc4)cc23)cc1`, for which the “Ratio CC50/IC50” value in assay [2] is 435.1. In assay [5], this compound showed an IC50 of 0.094 µg/mL (≈ 0.224 µM). Moreover, the MIC in assay [1] was 0.25 µg/mL (≈ 0.595 µM).
In the case of `O=C(Nc1cc(Cl)cc(Cl)c1)Nc1ccc2ncnc(Nc3cccc(F)c3)c2c1`, the minimal inhibitory concentration (MIC) in assay [1] is over 10 µg/mL.
In turn, `Cc1ccc(NC(=O)Nc2ccc3ncnc(Nc4cccc(Cl)c4)c3c2)cc1Cl` yielded an MIC in assay [1] of 10 µg/mL (≈ 22.8 µM).
Still for that read-out and setting: under `CC(=O)c1ccc(NC(=O)Nc2ccc3ncnc(Nc4ccc(C)cc4)c3c2)cc1` stands 2 µg/mL (≈ 4.86 µM); under `N#Cc1cccc(NC(=O)Nc2ccc3ncnc(Nc4ccccc4)c3c2)c1`, 0.5 µg/mL (≈ 1.31 µM).
Still for that read-out and setting: with `COc1ccc(Nc2ncnc3ccc(NC(=O)Nc4ccc(C(C)=O)cc4)cc23)cc1OC` the figure was 10 µg/mL (≈ 21.9 µM).
Regarding `COc1cccc(Nc2ncnc3ccc(NC(=O)Nc4ccc(Br)cc4)cc23)c1`, the MIC in assay [1] came out at 2 µg/mL (≈ 4.31 µM).
Same read-out and setting: under `COc1cccc(Nc2ncnc3ccc(NC(=O)Nc4ccc(Cl)c(Cl)c4)cc23)c1` stands 2 µg/mL (≈ 4.4 µM); under `COc1cccc(Nc2ncnc3ccc(NC(=O)Nc4ccc(C(C)=O)cc4)cc23)c1`, over 10 µg/mL.
With `COc1cccc(Nc2ncnc3ccc(NC(=O)Nc4ccc(Cl)cc4)cc23)c1`, the “Ratio CC50/IC50” value in assay [2] stood at 378.9. The compound further gave an IC50 in assay [5] of 0.159 µg/mL (≈ 0.377 µM). The compound further showed a minimum inhibitory concentration (MIC) in assay [1] of 0.25 µg/mL (≈ 0.595 µM).
Turning to `CCN(CC)CCCC(C)Nc1ccnc2cc(Cl)ccc12` (centres undefined) [CHLOROQUINE], the MIC in assay [1] turned out to be 0.125 µg/mL (≈ 0.391 µM).
